Key:
[1] = Octanol-water partition coefficient, log P of the compound
[2] = DPPH radical scavenging activity assessed as Trolox equivalent antioxidant capacity at 50 uM after 40 mins; type: functional
Outline: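 DPPH in ethanol; decrease in absorbance at 517 nm measured. Blank was ethanol; control was DPPH solution in ethanol. Triplicate. Trolox used as reference; TE = (A_control − A_test)/(A_control − A_trolox), A_control being DPPH solution without sample.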

[3] = ABTS radical scavenging activity assessed as Trolox equivalent antioxidant capacity at 50 uM by spectrophotometric analysis; type: physicochemical
Outline: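 ABTS•+ generated from 7 mM ABTS in water with 2.45 mM potassium persulfate, kept dark at room temperature 12–16 h. Ethanolic compound solutions added to 180 µL radical solution; absorbance followed over 20 min. Blank control set as 100% radical. Triplicate. TE = (A_control − A_test)/(A_control − A_trolox); Trolox reference.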

logP [1] | Activity [3] | SMILES | Activity [2]
2.58 | 2.527 | CCOC(=O)/C=C/c1cc(O)c(O)c(Br)c1 | 0.938
2.25 | 2.554 | COc1cc(/C=C/C(=O)O)cc(Br)c1O | 0.808
1.98 | 2.496 | O=C(O)/C=C/c1cc(O)c(O)c(Br)c1 | 1.01
2.85 | 2.558 | CCOC(=O)/C=C/c1cc(Br)c(O)c(OC)c1 | 0.558
 | 2.538 | O=C(O)/C=C/c1ccc(O)c(O)c1 [CAFFEIC ACID] | 0.978
1.75 | 2.558 | CCOC(=O)/C=C/c1ccc(O)c(O)c1 [ETHYL CAFFEATE] | 0.877
2.02 | 2.538 | CCOC(=O)/C=C/c1ccc(O)c(OC)c1 [ETHYL FERULATE] | 0.593
1.42 | 2.534 | COc1cc(/C=C/C(=O)O)ccc1O [FERULATE] | 0.781
 | 2.538 | COc1cc(/C=C/C(=O)O)cc(OC)c1O [SINAPINATE] | 0.862

Reference: ChEMBL document CHEMBL1137746, “New insights into the antioxidant activity of hydroxycinnamic acids: Synthesis and physicochemical characterization of novel halogenated derivatives” (Eur J Med Chem, 2009)
